Measurements published in publication PMC7042484 (Redox Biology, 2020).
“Also recorded” adds a separate entry of the source.

What was measured:
[1] = biological target: xanthine oxidase (Bos taurus, UniProt P80457); assay: Xanthine Oxidase assay; type: biochemical; details: 100 μM compound, hypoxanthine, Amplex Red/peroxidase
In short: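 Compound (100 μM) with xanthine oxidase, 100 μM Amplex Red, 0.4 U/mL horseradish peroxidase and 0.2 mM hypoxanthine. 15 min at 37 °C; H2O2-derived resorufin read by fluorescence, ex 530/em 590 nm.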

[2] = biological target: T1, bacterial NOX5 (Cylindrospermum stagnale, UniProt K9WT99); assay: Initial evaluation on NOX5 membrane preparations; type: biochemical; details: for inhibition of NOX5 (in words): 100 μM compound, membranes
T1 sequence (K9WT99 1-693): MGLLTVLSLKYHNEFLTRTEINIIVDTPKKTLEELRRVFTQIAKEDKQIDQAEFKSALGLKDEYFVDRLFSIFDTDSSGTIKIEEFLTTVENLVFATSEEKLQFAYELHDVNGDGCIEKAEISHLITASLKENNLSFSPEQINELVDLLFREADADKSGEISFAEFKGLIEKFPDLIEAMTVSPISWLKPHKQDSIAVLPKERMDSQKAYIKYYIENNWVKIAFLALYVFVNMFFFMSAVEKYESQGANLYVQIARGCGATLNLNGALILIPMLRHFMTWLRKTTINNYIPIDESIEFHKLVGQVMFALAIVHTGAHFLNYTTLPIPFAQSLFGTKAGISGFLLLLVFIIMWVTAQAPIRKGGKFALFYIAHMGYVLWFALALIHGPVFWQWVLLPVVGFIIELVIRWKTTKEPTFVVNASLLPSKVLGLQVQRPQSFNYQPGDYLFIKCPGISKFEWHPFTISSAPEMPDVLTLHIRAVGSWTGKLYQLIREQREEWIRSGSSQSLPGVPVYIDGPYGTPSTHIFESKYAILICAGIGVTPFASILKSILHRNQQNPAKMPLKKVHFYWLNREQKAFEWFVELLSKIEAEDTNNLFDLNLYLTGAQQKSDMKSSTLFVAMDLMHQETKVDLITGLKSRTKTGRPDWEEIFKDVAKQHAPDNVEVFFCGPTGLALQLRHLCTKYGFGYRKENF

[3] = biological target: T1, bacterial NOX5; assay: MCLA assay on NOX5 membranes; type: biochemical
In short: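 E. coli membranes carrying FLAG-(His)8-SUMO-tagged C. stagnale NOX5, 12 μg, in PBS with 1 mM CaCl2, 0.5 μM FAD and 1 μM MCLA. Compound (100 μM single point, or concentration series) 10 min at 25 °C. Started with 200 μM NADPH; chemiluminescence read. Membranes lacking NOX5 set noise level. IC50 by sigmoidal fit, % of untreated control.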

[4] = biological target: T2, human NOX2 (Homo sapiens, UniProt P04839); assay: Initial evaluation on NOX2 membrane preparations; type: biochemical; details: for inhibition of NOX2 (in words): 100 μM compound, membranes
T2 sequence (P04839 2-570 limits assumed): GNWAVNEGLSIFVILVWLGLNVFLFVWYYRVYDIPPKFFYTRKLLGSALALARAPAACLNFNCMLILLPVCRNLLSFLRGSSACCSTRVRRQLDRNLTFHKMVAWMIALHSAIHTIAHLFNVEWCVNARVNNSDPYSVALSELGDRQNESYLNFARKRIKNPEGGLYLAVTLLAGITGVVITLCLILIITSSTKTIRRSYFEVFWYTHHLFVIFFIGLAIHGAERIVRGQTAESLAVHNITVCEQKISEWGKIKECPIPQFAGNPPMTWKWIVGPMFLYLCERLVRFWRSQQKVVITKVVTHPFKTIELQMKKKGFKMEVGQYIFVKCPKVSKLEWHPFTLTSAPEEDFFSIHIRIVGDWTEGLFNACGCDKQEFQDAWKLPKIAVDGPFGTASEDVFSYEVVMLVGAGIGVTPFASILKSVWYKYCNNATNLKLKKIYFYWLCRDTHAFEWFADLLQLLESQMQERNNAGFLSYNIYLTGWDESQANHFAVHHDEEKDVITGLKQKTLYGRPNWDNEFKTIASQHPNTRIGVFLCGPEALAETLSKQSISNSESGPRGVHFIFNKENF
T2 sequence (P13498 2-195 partner limits assumed): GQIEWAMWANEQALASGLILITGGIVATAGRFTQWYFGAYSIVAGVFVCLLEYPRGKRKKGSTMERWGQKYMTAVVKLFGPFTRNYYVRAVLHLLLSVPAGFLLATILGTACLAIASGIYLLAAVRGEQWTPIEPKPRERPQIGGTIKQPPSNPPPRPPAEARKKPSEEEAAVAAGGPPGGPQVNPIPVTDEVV

[5] = biological target: T3, human NOX4 (Homo sapiens, UniProt Q9NPH5); assay: Initial evaluation on NOX4 membrane preparations; type: biochemical; details: for inhibition of NOX4 (in words): 100 μM compound, membranes
T3 sequence (Q9NPH5 1-578): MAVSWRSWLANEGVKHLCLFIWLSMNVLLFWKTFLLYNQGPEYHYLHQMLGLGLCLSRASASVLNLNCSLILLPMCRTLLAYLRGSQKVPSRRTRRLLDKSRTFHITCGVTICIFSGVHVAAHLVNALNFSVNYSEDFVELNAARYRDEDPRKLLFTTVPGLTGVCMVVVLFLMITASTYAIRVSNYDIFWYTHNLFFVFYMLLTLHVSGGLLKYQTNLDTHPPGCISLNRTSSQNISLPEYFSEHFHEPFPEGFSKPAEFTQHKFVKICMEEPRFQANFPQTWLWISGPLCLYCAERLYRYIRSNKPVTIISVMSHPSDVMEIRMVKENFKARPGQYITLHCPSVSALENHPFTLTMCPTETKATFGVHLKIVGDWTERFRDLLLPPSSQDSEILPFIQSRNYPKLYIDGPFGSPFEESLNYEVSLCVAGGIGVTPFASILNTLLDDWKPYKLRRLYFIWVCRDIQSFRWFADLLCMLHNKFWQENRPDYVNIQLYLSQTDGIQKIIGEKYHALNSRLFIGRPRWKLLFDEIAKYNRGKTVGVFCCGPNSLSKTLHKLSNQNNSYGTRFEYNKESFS
T3 sequence (P13498 2-195 partner limits assumed): T2 sequence (P13498 2-195 partner limits assumed)
In short: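 NOX4-p22 membranes from transfected HEK293 EBNA-1 cells, compound 100 μM, 10 min preincubation at 4 °C in PBS. Amplex Red: 100 μg membranes, 12.5 μM Amplex Red, 0.02 U/ml HRP, 40 μM FAD, started with 40 μM NADPH, ex 572/em 583 nm. CBA: 50 μg membranes, 20 μM FAD, then 200 μM coumarin boronic acid and 50 μM NADPH, ex 320/em 430 nm.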

[6] = biological target: T4, wild-type dehydrogenase domain of bacterial NOX5 (Cylindrospermum stagnale, UniProt K9WT99); assay: NADPH-depletion assay on purified wild-type NOX5 dehydrogenase domain; type: biochemical
T4 sequence (K9WT99 413-693): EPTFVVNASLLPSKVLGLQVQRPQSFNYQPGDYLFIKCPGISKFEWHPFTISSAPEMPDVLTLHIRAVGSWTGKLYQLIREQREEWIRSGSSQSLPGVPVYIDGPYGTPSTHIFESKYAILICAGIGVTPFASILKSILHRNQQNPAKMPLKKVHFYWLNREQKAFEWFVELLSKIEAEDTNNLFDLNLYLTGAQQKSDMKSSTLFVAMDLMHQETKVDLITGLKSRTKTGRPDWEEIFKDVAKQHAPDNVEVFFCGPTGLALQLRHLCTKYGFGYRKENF

[7] = biological target: C-terminal mutant dehydrogenase domain of bacterial NOX5; assay: NADPH-depletion assay on C-terminal mutant NOX5 dehydrogenase domain; type: biochemical, Cylindrospermum stagnale; details: uncompetitive, low-activity mutant of the dehydrogenase domain
[8] = biological target: full-length bacterial NOX5 (Cylindrospermum stagnale, UniProt K9WT99); assay: biochemical
[9] = biological target: T2, human NOX2; assay: MCLA assay on NOX2 membranes; type: biochemical; details: 100 μM compound
[10] = MCLA auto-oxidation assay; details: 100 μM compound
[11] = Amplex Red/peroxidase assay in the absence of a NOX enzyme; details: 100 μM compound, no NOX enzyme, NADPH present
In short: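 Compound (100 μM) added to the Amplex Red/horseradish peroxidase H2O2 read-out with NADPH present but no NOX membranes, to probe reagent interference. Resorufin fluorescence read on a plate reader.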

[12] = system: wild-type NOX5 dehydrogenase domain; assay: Thermal shift analysis on purified NOX5 dehydrogenase domain; type: binding, Cylindrospermum stagnale; details: inflection temperature Ti, 35–95 °C
In short: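 Wild-type purified NOX5 dehydrogenase domain, with or without ligand, heated from 35 °C to 95 °C over 3 min on a Tycho system; inflection temperature (Ti) determined.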

[13] = NADH-PMS superoxide-scavenging assay; details: 100 μM compound, PMS-NADH/nitroblue tetrazolium
In short: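 Non-enzymatic superoxide generation in 16 mM Tris-HCl pH 8.0 with 80 μM nitroblue tetrazolium and 70 μM NADH plus compound (100 μM). Started with 5 μM phenazine methosulfate; 5 min at 25 °C; A560. SOD as positive control; lower absorbance than the negative control scored as scavenging.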

[14] = system: NOXs; assay: Initial evaluation of NOX inhibitors, isoform not specified; type: biochemical; details: 100 μM compound
[15] = biological target: T5, wild-type dehydrogenase domain of NOX5 (Cylindrospermum stagnale, UniProt K9WT99); assay: Microscale thermophoresis binding assay on purified NOX5 dehydrogenase domain
T5 sequence (K9WT99 413-693): T4 sequence (K9WT99 413-693)
In short: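 Microscale thermophoresis with fluorescently labelled wild-type NOX5 dehydrogenase domain (~200 nM). Ligand given as 16 serial dilutions up to 6.4 mM in 50 mM Hepes, 240 mM NaCl, 0.5% glycerol, 250 μM FAD, 0.1% pluronic acid, pH 7.5. Incubated 10 min at 25 °C; recorded at 25 °C, red channel. Kd from binding isotherms, triplicate, standard deviation.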

xanthine oxidase, sequence (P80457 whole entry): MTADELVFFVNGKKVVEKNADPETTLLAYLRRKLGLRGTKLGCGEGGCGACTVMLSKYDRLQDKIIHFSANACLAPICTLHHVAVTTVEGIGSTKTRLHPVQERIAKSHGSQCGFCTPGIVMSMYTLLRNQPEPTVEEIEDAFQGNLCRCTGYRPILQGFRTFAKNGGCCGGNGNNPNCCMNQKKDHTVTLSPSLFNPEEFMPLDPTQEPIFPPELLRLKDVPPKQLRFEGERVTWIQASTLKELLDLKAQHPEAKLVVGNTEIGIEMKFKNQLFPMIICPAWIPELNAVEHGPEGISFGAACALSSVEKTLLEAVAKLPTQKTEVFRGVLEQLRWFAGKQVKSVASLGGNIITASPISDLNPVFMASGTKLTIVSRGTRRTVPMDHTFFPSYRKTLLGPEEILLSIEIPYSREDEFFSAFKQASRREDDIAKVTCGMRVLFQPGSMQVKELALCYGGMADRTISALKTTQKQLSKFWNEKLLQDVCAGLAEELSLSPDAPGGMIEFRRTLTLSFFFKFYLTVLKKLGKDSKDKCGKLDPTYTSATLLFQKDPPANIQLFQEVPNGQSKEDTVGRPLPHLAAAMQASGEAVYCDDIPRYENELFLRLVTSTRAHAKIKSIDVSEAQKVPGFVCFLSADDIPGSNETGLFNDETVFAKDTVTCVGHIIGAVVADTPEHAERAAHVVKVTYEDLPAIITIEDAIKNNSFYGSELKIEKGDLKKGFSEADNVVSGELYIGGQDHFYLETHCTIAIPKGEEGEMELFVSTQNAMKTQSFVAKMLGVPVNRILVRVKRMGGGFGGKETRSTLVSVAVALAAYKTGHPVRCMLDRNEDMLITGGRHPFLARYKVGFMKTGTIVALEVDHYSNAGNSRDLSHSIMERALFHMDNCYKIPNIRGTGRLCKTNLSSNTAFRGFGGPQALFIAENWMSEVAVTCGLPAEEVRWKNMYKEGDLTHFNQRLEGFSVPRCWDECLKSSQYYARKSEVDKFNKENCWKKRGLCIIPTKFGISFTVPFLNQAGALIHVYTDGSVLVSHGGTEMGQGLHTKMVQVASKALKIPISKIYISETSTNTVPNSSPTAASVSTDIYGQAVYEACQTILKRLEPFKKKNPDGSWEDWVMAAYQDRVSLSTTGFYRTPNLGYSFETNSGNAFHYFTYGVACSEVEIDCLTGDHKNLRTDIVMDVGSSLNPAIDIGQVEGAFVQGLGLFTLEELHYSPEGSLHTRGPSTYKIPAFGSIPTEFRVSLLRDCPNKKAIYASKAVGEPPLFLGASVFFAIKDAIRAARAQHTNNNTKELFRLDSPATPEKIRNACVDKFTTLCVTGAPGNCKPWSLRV

SMILES | inhibition of the hydrogen peroxide-producing activity of xanthine oxidase [1] | inhibition of NOX5 (in words) [2] | inhibition of NOX2 (in words) [4] | inhibition of NOX4 (in words) [5] | interference with MCLA auto-oxidation [10] | superoxide scavenging [13] | also measured
CC1=NN(c2ccccc2)CC1 [3-methyl-1-phenyl-2-pyrazoline] | powerful inhibitions | – | – | – | – | – | –
CC(C)c1c(C(=O)Nc2ccccc2)c(-c2ccccc2)c(-c2ccc(F)cc2)n1CC[C@@H](O)C[C@@H](O)CC(=O)O [Atorvastatin] | – | – | – | – | – | – | inhibition at 100 µM ([2]; read-out: inhibition of NOX5): ~50%
c1ccc2c(c1)[I+]c1ccccc1-2 [DPI, Diphenylene iodonium] | powerful inhibitions; also recorded: inhibits xanthine oxidase | full | full | full | – | – | IC50 [3]: 3280 ± 1320 nM; αKi ([6]; wild-type domain, exogenous FAD 300 μM): 127 ± 13 µM; αKi [7]: 0.42 ± 0.06 µM; Ki [8]: 980 ± 140 nM
CN(C)c1cccc(-c2c3c(=O)n(-c4ccccc4Cl)[nH]c3cc(=O)n2C)c1 [GKT137831] | powerful inhibitions | – | – | strong NOX4 inhibitors | substantial interference | – | inhibition of NOX5 with the MCLA-based protocol (in words) ([3]; 100 μM compound, MCLA assay): moderately active; inhibition of NOX2 with MCLA (in words) [9]: moderately active; interference on the Amplex Red/peroxidase assay [11]: substantial interference
CC1=C(O)C(=O)C=C2C1=CC=C1[C@@]2(C)CC[C@@]2(C)[C@@H]3C[C@](C)(C(=O)O)CC[C@]3(C)CC[C@]12C [celastrol] | powerful inhibitions | full | full | full | interfered with the MCLA auto-oxidation | – | stabilising effect in thermal shift analysis [12]: lack of any stabilising effect
O=c1c2ccccc2[se]n1-c1ccccc1 [ebselen] | powerful inhibitions | full | full | full | substantial interference | – | interference on the Amplex Red/peroxidase assay [11]: substantial interference; stabilising effect in thermal shift analysis [12]: lack of any stabilising effect
OCCN1CCN(CCCN2c3ccccc3Sc3ccc(C(F)(F)F)cc32)CC1 [fluphenazine] | powerful inhibitions | – | – | – | – | mild scavenging activities | –
C1CCC(C(CC2CCCCN2)C2CCCCC2)CC1 (stereo not drawn) [perhexiline] | – | not against NOX5 | – | – | interfered with the MCLA auto-oxidation | – | inhibition at 100 µM ([4]; read-out: inhibition of NOX2): 40 to 70%; inhibition at 100 µM ([5]; read-out: inhibition of NOX4): 40 to 70%
OCCN1CCN(CCCN2c3ccccc3Sc3ccc(Cl)cc32)CC1 [perphenazine] | powerful inhibitions | – | – | – | – | mild scavenging activities | –
O=c1[nH]c2ccccc2c2ccccc12 [phenanthridinone, 6(5H)-phenanthridinone] | – | – | – | – | – | mild scavenging activities | pattern of NOX inhibition (in words) [14]: assay-dependent inhibitory activities
CC1=CC(=O)c2c(O)cccc2C1=O [plumbagin] | – | – | – | – | – | – | pattern of NOX inhibition (in words) [14]: assay-dependent inhibitory activities
CN(C)CCCN1c2ccccc2Sc2ccccc21 [promazine] | powerful inhibitions | – | – | – | – | – | –
Cc1ccc(C(=O)Nc2ccc(S(=O)(=O)O)c3cc(S(=O)(=O)O)cc(S(=O)(=O)O)c23)cc1NC(=O)c1cccc(NC(=O)Nc2cccc(C(=O)Nc3cc(C(=O)Nc4ccc(S(=O)(=O)O)c5cc(S(=O)(=O)O)cc(S(=O)(=O)O)c45)ccc3C)c2)c1 [suramin] | – | full | full | full | – | strong superoxide scavenger | Ki [6]: 390 ± 50 nM; Kd [15]: 52200 ± 1100 nM; stabilising effect in thermal shift analysis [12]: lack of any stabilising effect
